Measurements reported in ChEMBL document CHEMBL3102784, “Salicylanilide diethyl phosphates: synthesis, antimicrobial activity and cytotoxicity” (Bioorg Med Chem, 2014).
Converted amounts (≈) assume the structure as drawn. The source made the active and inactive calls. No cut-off for these calls is given here.

Legend:
Mycobacterium avium [1] = assay: Antimycobacterial activity against isoniazid, rifampicin, ethambutol and ofloxacin-resistant Mycobacterium avium My 330/88 after 21 days; assay type: functional; settings: My 330/88, 504 h
Outline: (§1)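 Micromethod MIC in Šula's semisynthetic medium at 37 °C. Compounds added in DMSO at 1000 down to 0.032 µmol/L. Isoniazid standard in sterile water at 0.5–250 µmol/L. Inocula: H37Rv 10^3, M. avium 10^5, M. kansasii 10^4. Read at 14 and 21 d, plus 7 d for M. kansasii.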

Mycobacterium avium [2] = assay: Antimycobacterial activity against isoniazid, rifampicin, ethambutol and ofloxacin-resistant Mycobacterium avium My 330/88 after 14 days; assay type: functional; settings: My 330/88, 336 h; outline: as §1
[3] = test system: Mycobacterium tuberculosis; assay: Antimycobacterial activity against Mycobacterium tuberculosis H37Rv My 331/88 after 21 days; assay type: functional; settings: H37Rv My 331/88, 504 h; outline: as §1
[4] = test system: Mycobacterium tuberculosis; assay: Antimycobacterial activity against Mycobacterium tuberculosis H37Rv My 331/88 after 14 days; assay type: functional; settings: H37Rv My 331/88, 336 h; outline: as §1
[5] = test system: Trichophyton mentagrophytes; assay: Antifungal activity against Trichophyton mentagrophytes 445 after 120 hrs by broth microdilution method; assay type: functional; settings: Trichophyton mentagrophytes, 445, 120 h
Outline: (§2)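 Filamentous dermatophyte tested by broth microdilution in RPMI 1640 with glutamine, fluconazole as reference. Value expressed as IC50 relative to growth control. Read at 72 and 120 h.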

[6] = test system: Trichophyton mentagrophytes; assay: Antifungal activity against Trichophyton mentagrophytes 445 after 72 hrs by broth microdilution method; assay type: functional; settings: Trichophyton mentagrophytes, 445, 72 h; outline: as §2
Lichtheimia corymbifera [7] = assay: Antifungal activity against Absidia corymbifera 272 after 48 hrs by broth microdilution method; assay type: functional; settings: Lichtheimia corymbifera, 272, 48 h
Outline: (§3)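 Broth microdilution in RPMI 1640 with glutamine, fluconazole as reference. For yeasts, MIC is ≥80% growth reduction (IC80) versus control. For filamentous fungi, the value is expressed as IC50. Readings at 24 and 48 h.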

Lichtheimia corymbifera [8] = assay: Antifungal activity against Absidia corymbifera 272 after 24 hrs by broth microdilution method; assay type: functional; settings: Lichtheimia corymbifera, 272, 24 h; outline: as §3
Aspergillus fumigatus [9] = assay: Antifungal activity against Aspergillus fumigatus 231 after 48 hrs by broth microdilution method; assay type: functional; settings: Aspergillus fumigatus, 231, 48 h; outline: as §3
Aspergillus fumigatus [10] = assay: Antifungal activity against Aspergillus fumigatus 231 after 24 hrs by broth microdilution method; assay type: functional; settings: Aspergillus fumigatus, 231, 24 h; outline: as §3
Trichosporon asahii [11] = assay: Antifungal activity against Trichosporon asahii 1188 after 48 hrs by broth microdilution method; assay type: functional; settings: Trichosporon asahii, 1188, 48 h; outline: as §3
Trichosporon asahii [12] = assay: Antifungal activity against Trichosporon asahii 1188 after 24 hrs by broth microdilution method; assay type: functional; settings: Trichosporon asahii, 1188, 24 h; outline: as §3
Pichia kudriavzevii [13] = assay: Antifungal activity against Candida krusei E28 after 48 hrs by broth microdilution method; assay type: functional; settings: E28, 48 h; outline: as §3
Pichia kudriavzevii [14] = assay: Antifungal activity against Candida krusei E28 after 24 hrs by broth microdilution method; assay type: functional; settings: E28, 24 h; outline: as §3
Candida albicans [15] = assay: Antifungal activity against Candida albicans ATCC 44859 after 48 hrs by broth microdilution method; assay type: functional; settings: ATCC 44859, 48 h; outline: as §3
Candida albicans [16] = assay: Antifungal activity against Candida albicans ATCC 44859 after 24 hrs by broth microdilution method; assay type: functional; settings: ATCC 44859, 24 h; outline: as §3
Nakaseomyces glabratus = assay: Antifungal activity against Candida glabrata 20/I at 500 micromol/L after 24 to 48 hrs by broth microdilution method; assay type: functional, organism-based; outline: as §3
Candida tropicalis = assay: Antifungal activity against Candida tropicalis 156 at 500 micromol/L after 24 to 48 hrs by broth microdilution method; assay type: functional, organism-based; outline: as §3
Pseudomonas aeruginosa = assay: Antibacterial activity against Pseudomonas aeruginosa CCM 1961 at 500 micromol/L after 24 to 48 hrs by broth microdilution method; assay type: functional, organism-based
Outline: (§4)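 Broth microdilution in Mueller–Hinton broth, compounds dissolved in DMSO, tested over a dilution series from 500 downward. MIC taken as ≥95% growth reduction (IC95) versus drug-free control. Benzylpenicillin comparator. Readings at 24 and 48 h.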

Klebsiella pneumoniae [17] = assay: Antibacterial activity against ESBL-positive Klebsiella pneumoniae J 14368/08 at 500 micromol/L after 24 to 48 hrs by broth microdilution method; assay type: functional, organism-based; outline: as §4
Klebsiella pneumoniae [18] = assay: Antibacterial activity against Klebsiella pneumoniae D 11750/08 at 500 micromol/L after 24 to 48 hrs by broth microdilution method; assay type: functional, organism-based; outline: as §4
Escherichia coli = assay: Antibacterial activity against Escherichia coli CCM 4517 at 500 micromol/L after 24 to 48 hrs by broth microdilution method; assay type: functional, organism-based; outline: as §4
Enterococcus sp. = assay: Antibacterial activity against Enterococcus sp. J 14365/08 at 500 micromol/L after 24 to 48 hrs by broth microdilution method; assay type: functional, organism-based; outline: as §4
[19] = test system: Staphylococcus epidermidis; assay: Antibacterial activity against Staphylococcus epidermidis H 6966/08 after 48 hrs by broth microdilution method; assay type: functional; settings: H 6966/08, 48 h; outline: as §4
[20] = test system: Staphylococcus epidermidis; assay: Antibacterial activity against Staphylococcus epidermidis H 6966/08 after 24 hrs by broth microdilution method; assay type: functional; settings: H 6966/08, 24 h; outline: as §4
Staphylococcus aureus [21] = assay: Antibacterial activity against methicillin-resistant Staphylococcus aureus H 5996/08 after 48 hrs by broth microdilution method; assay type: functional; settings: H 5996/08, 48 h; outline: as §4
Staphylococcus aureus [22] = assay: Antibacterial activity against methicillin-resistant Staphylococcus aureus H 5996/08 after 24 hrs by broth microdilution method; assay type: functional; settings: H 5996/08, 24 h; outline: as §4
Staphylococcus aureus [23] = assay: Antibacterial activity against Staphylococcus aureus CCM 4516/08 after 48 hrs by broth microdilution method; assay type: functional; settings: CCM 4516/08, 48 h; outline: as §4
Staphylococcus aureus [24] = assay: Antibacterial activity against Staphylococcus aureus CCM 4516/08 after 24 hrs by broth microdilution method; assay type: functional; settings: CCM 4516/08, 24 h; outline: as §4
Mycobacterium kansasii [25] = assay: Antimycobacterial activity against Mycobacterium kansasii 6509/96 after 21 days; assay type: functional; settings: 6509/96, 504 h; outline: as §1
Mycobacterium kansasii [26] = assay: Antimycobacterial activity against Mycobacterium kansasii 6509/96 after 14 days; assay type: functional; settings: 6509/96, 336 h; outline: as §1
Mycobacterium kansasii [27] = assay: Antimycobacterial activity against Mycobacterium kansasii 6509/96 after 7 days; assay type: functional; settings: 6509/96, 168 h; outline: as §1
Mycobacterium kansasii [28] = assay: Antimycobacterial activity against Mycobacterium kansasii My 235/80 after 21 days; assay type: functional; settings: My 235/80, 504 h; outline: as §1
Mycobacterium kansasii [29] = assay: Antimycobacterial activity against Mycobacterium kansasii My 235/80 after 14 days; assay type: functional; settings: My 235/80, 336 h; outline: as §1
HepG2 = assay: Cytotoxicity against human HepG2 cells after 24 hrs by CellTiter assay; assay type: cell-based; settings: HepG2, 24 h
Outline: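 HepG2 cells (passage 27–33) in MEM with 10% FBS, L-glutamine and NEAA, seeded at 1×10^4 per well. Treated next day with compounds at 0.1–100 µM (or 0.1–25 µmol/L), triplicates, <1% DMSO, for 24 h at 37 °C, 5% CO2. MTS reagent added for 2 h, absorbance read at 490 nm. IC50 taken against untreated (100%) and 10% DMSO (0%) controls.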

Mycobacterium kansasii [30] = assay: Antimycobacterial activity against Mycobacterium kansasii My 235/80 after 7 days; assay type: functional; settings: My 235/80, 168 h; outline: as §1

SMILES | MIC (Mycobacterium avium [1]) | MIC (Mycobacterium avium [2]) | MIC [3] | MIC [4] | MIC50 [5] | MIC50 [6] | MIC50 (Lichtheimia corymbifera [7]) | MIC50 (Lichtheimia corymbifera [8]) | MIC50 (Aspergillus fumigatus [9]) | MIC50 (Aspergillus fumigatus [10]) | MIC80 (Trichosporon asahii [11]) | MIC80 (Trichosporon asahii [12]) | MIC80 (Pichia kudriavzevii [13]) | MIC80 (Pichia kudriavzevii [14]) | MIC80 (Candida albicans [15]) | MIC80 (Candida albicans [16]) | Activity (Nakaseomyces glabratus) | Activity (Candida tropicalis) | Activity (Pseudomonas aeruginosa) | Activity (Klebsiella pneumoniae [17]) | further results
CCOP(=O)(OCC)Oc1ccc(Br)cc1C(=O)Nc1cccc(Cl)c1 | 16 µM (≈ 7.4 µg/mL) | 16 µM (≈ 7.4 µg/mL) | 4 µM (≈ 1.85 µg/mL) | 4 µM (≈ 1.85 µg/mL) | 15.6 µM (≈ 7.23 µg/mL) | 7.81 µM (≈ 3.61 µg/mL) | > 500 µM | > 500 µM | > 500 µM | > 500 µM | 62.5 µM (≈ 28.9 µg/mL) | 15.6 µM (≈ 7.23 µg/mL) | 125 µM (≈ 57.8 µg/mL) | 31.2 µM (≈ 14.5 µg/mL) | > 500 µM | > 500 µM | inactive | inactive | inactive | inactive | Activity (Klebsiella pneumoniae [18]): inactive; Activity (Escherichia coli): inactive; Activity (Enterococcus sp.): inactive; MIC95 [19]: 250 µM (≈ 116 µg/mL); MIC95 [20]: 125 µM (≈ 57.8 µg/mL); MIC95 (Staphylococcus aureus [21]): 250 µM (≈ 116 µg/mL); MIC95 (Staphylococcus aureus [22]): 125 µM (≈ 57.8 µg/mL); MIC95 (Staphylococcus aureus [23]): 250 µM (≈ 116 µg/mL); MIC95 (Staphylococcus aureus [24]): 125 µM (≈ 57.8 µg/mL); MIC (Mycobacterium kansasii [25]): 8 µM (≈ 3.7 µg/mL); MIC (Mycobacterium kansasii [26]): 8 µM (≈ 3.7 µg/mL); MIC (Mycobacterium kansasii [27]): 4 µM (≈ 1.85 µg/mL); MIC (Mycobacterium kansasii [28]): 8 µM (≈ 3.7 µg/mL); MIC (Mycobacterium kansasii [29]): 8 µM (≈ 3.7 µg/mL); IC50 (HepG2): 6.52 µM; MIC (Mycobacterium kansasii [30]): 4 µM (≈ 1.85 µg/mL)
CCOP(=O)(OCC)Oc1ccc(Cl)cc1C(=O)Nc1cccc(Br)c1 | 16 µM (≈ 7.4 µg/mL) | 16 µM (≈ 7.4 µg/mL) | 4 µM (≈ 1.85 µg/mL) | 4 µM (≈ 1.85 µg/mL) | 15.6 µM (≈ 7.23 µg/mL) | 15.6 µM (≈ 7.23 µg/mL) | > 500 µM | > 500 µM | > 500 µM | > 500 µM | > 500 µM | > 500 µM | > 500 µM | > 500 µM | > 500 µM | > 500 µM | inactive | inactive | inactive | inactive | Activity (Klebsiella pneumoniae [18]): inactive; Activity (Escherichia coli): inactive; Activity (Enterococcus sp.): inactive; MIC95 [19]: 31.2 µM (≈ 14.5 µg/mL); MIC95 [20]: 15.6 µM (≈ 7.23 µg/mL); MIC95 (Staphylococcus aureus [21]): 62.5 µM (≈ 28.9 µg/mL); MIC95 (Staphylococcus aureus [22]): 31.2 µM (≈ 14.5 µg/mL); MIC95 (Staphylococcus aureus [23]): 31.2 µM (≈ 14.5 µg/mL); MIC95 (Staphylococcus aureus [24]): 15.6 µM (≈ 7.23 µg/mL); MIC (Mycobacterium kansasii [25]): 8 µM (≈ 3.7 µg/mL); MIC (Mycobacterium kansasii [26]): 8 µM (≈ 3.7 µg/mL); MIC (Mycobacterium kansasii [27]): 8 µM (≈ 3.7 µg/mL); MIC (Mycobacterium kansasii [28]): 8 µM (≈ 3.7 µg/mL); MIC (Mycobacterium kansasii [29]): 8 µM (≈ 3.7 µg/mL); IC50 (HepG2): 1.81 µM; MIC (Mycobacterium kansasii [30]): 4 µM (≈ 1.85 µg/mL)
